Assay results: ChEMBL document CHEMBL5252546, “Salutaxel, a Conjugate of Docetaxel and a Muramyl Dipeptide (MDP) Analogue, Acts as Multifunctional Prodrug That Inhibits Tumor Growth and Metastasis” (J Med Chem, 2018)
Calls of active or inactive are those of the source. No cut-off for these calls is given here.

Assays:
[1] = AUC (0-t) in male rat at 2 mg/kg,iv measured upto 24 hrs; assay type: ADME, organism-based; set-up: time < 24 hrs, dose 2 mg/kg, route iv; settings: in vivo
Method in brief: (§1)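 Single iv dose: rats 2, 4 or 8 mg/kg by intravenous injection; Beagle dogs 1, 2 or 4 mg/kg by intravenous infusion. Plasma concentration–time data were analysed by sex and pooled. Reported parameters: Cmax, Tmax, AUC0−t, AUC0−∞, MRT0−∞, t1/2, CL, Vss, given as mean ± SD.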

[2] = Half life in male rat at 2 mg/kg,iv measured upto 24 hrs; assay type: ADME, organism-based; settings: in vivo
4T1 [3] = assay: Antitumor activity against mouse 4T1 cells implanted in BALB/c mouse assessed as decrease in MMP9 mRNA expression in lung at 20 mg/kg,iv administrated qd for 2 days by qRT-PCR analysis; assay type: functional, organism-based; settings: time 2.0 day
Method in brief: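 Day 19 after 4T1 implantation, mice randomised into five groups; iv vehicle or 20 mg/kg plus ip C12-iE-DAP (50 μg/mouse) and MDP (100 μg/mouse) once daily for 2 days; killed after 48 h; lung mRNA for MMP8, MMP9, PROK2, S100A8, S100A9 and IL-1β by qPCR; mean ± SEM.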

[4] = Acute toxicity in Sprague-Dawley rat assessed as lethal dose at iv administration; assay type: organism-based; settings: in vivo
Method in brief: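 Acute toxicity after a single intravenous administration. […] In dogs, an approximate lethal dose range was determined.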

[5] = AUC (0-t) in Beagle dog at 2 mg/kg,iv measured upto 24 hrs; assay type: ADME, organism-based, Canis lupus familiaris; set-up: time < 24 hrs, dose 2 mg/kg, route iv; settings: in vivo; method in brief: as §1
[6] = Tmax in male rat at 8 mg/kg,iv measured upto 24 hrs; assay type: ADME, organism-based; settings: in vivo
[7] = AUC (0-infinity) in male Beagle dog at 4 mg/kg,iv measured upto 24 hrs; assay type: ADME, organism-based, Canis lupus familiaris; set-up: dose 4 mg/kg, time < 24 hrs, route iv; settings: in vivo; method in brief: as §1
[8] = Prodrug conversion in mouse plasma implanted with mouse 4T1 cells assessed as half life of docetaxel at 4 mg/kg,iv measured upto 72 hrs; assay type: ADME, organism-based; settings: in vivo
Cytochrome P450 2B6 = Cytochrome P450 2B6 (Homo sapiens, UniProt P20813); assay: Inhibition of CYP2B6 in human liver microsomes using probe substrate at 0.1 to 100 uM in presence of NADPH; assay type: ADME, Microsome; settings: dose 0.1-100 µM
Cytochrome P450 2B6, sequence (P20813 whole entry): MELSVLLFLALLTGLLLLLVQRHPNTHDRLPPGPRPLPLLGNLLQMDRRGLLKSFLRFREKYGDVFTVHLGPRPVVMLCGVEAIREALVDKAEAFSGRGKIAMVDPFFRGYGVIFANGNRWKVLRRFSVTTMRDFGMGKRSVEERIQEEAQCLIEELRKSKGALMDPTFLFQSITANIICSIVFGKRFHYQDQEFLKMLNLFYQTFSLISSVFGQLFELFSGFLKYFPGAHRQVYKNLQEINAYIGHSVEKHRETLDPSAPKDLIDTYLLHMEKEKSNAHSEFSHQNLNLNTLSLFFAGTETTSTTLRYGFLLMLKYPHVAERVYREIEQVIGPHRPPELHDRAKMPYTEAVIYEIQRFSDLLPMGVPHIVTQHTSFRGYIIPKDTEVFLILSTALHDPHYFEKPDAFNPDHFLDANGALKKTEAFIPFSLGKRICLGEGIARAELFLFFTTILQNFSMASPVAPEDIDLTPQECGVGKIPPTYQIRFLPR

[9] = Prodrug conversion in mouse plasma implanted with mouse 4T1 cells assessed as Tmax of docetaxel at 4 mg/kg,iv measured upto 72 hrs; assay type: ADME, organism-based; settings: in vivo
[10] = Half life in male rat at 8 mg/kg,iv measured upto 24 hrs; assay type: ADME, organism-based; settings: in vivo
[11] = Clearance in rat at 8 mg/kg,iv measured upto 24 hrs; assay type: ADME, organism-based; settings: in vivo
Method in brief: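 Rats were given a single iv injection at 2, 4 or 8 mg/kg. Plasma parent drug and released docetaxel were followed over time. Cmax, Tmax, AUC, MRT, t1/2, CL and Vss were reported for males, females and all animals combined.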

[12] = Drug metabolism in dog hepatocytes assessed as docetaxel metabolite formation at 20 uM incubated for 180 mins; assay type: ADME, cell-based, Canis lupus familiaris, Hepatocyte; settings: 3 h
[13] = Toxicity in Beagle dog assessed as maximal non-toxic dose at iv administration; assay type: organism-based, Canis lupus familiaris; settings: in vivo, read-out: MNTD
[14] = Toxicity in BALB/c mouse xenografted with human A549/Taxol cells assessed as body weight loss at 10 mg/kg,iv administrated once per week for 3 weeks; assay type: organism-based, A549/TR; settings: in vivo, 504 h
[15] = Drug concentration in plasma of rat at 2.28 mg/kg,iv measured upto 24 hrs; assay type: ADME, organism-based; settings: in vivo
Method in brief: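 Taxane given as a single intravenous dose: 2.28 mg/kg to rats by injection and 1.14 mg/kg to Beagle dogs by infusion. Plasma concentrations were then measured.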

4T1 [16] = assay: Antitumor activity against mouse 4T1 cells implanted in BALB/c mouse assessed as decrease in spleen MMP2 expression level at 5.7 mg/kg,iv administrated once per week for 4 weeks in presence of compound 5b by western blot assay; assay type: functional, organism-based
Method in brief: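 4T1 cells injected into mammary fat pads of BALB/c mice. Saline vehicle or test article given iv once weekly for 4 weeks. Spleen, lung and tumor lysates immunoblotted for MMP2/MMP9 with β-actin as loading control. Bands averaged over five mice per group, representative of two independent experiments.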

[17] = Cmax in mouse tumor implanted with mouse 4T1 cells at 5.7 mg/kg,iv measured upto 72 hrs; assay type: ADME, organism-based, Neoplasm; set-up: time < 72 hrs, dose 5.7 mg/kg, route iv
4T1 [18] = assay: Antitumor activity against mouse 4T1 cells implanted in BALB/c mouse assessed as decrease in spleen MDSC cells at 5.7 mg/kg,iv measured after 28 days (reference value: 38%); assay type: functional; set-up: scale not given: the % may be the effect or the level left; settings: time 28 day
Method in brief: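 Splenocytes taken from 4T1 fat-pad tumor-bearing BALB/c mice after 28 days of tumor growth with weekly iv dosing. Cells stained with anti-CD11b PE and anti-Gr-1 FITC, and the Gr-1+CD11b+ percentage scored by flow cytometry. Eight mice per treated group, five naive. Mean ± SEM.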

4T1 [19] = assay: Antitumor activity against mouse 4T1 cells implanted in BALB/c mouse assessed as decrease in lung injury at 5.7 mg/kg,iv administrated once per week for 4 weeks in presence of compound 5b by H and E staining based assay; assay type: functional, organism-based
Method in brief: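 BALB/c mice bearing orthotopic mammary fat pad 4T1 tumors, dosed iv weekly for 4 weeks with saline vehicle as control. Lung sections stained with hematoxylin and eosin and examined by light microscopy at 40× for metastasis, inflammatory infiltration and alveolar wall thickening.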

4T1 [20] = assay: Antitumor activity against mouse 4T1 cells xenografted with BALB/c mouse assessed as inhibition of tumor growth at 5.7 mg/kg,iv in presence of compound 6 administrated once per week for 4 weeks; assay type: functional; settings: 4T1, 672 h
Method in brief: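 4T1 cells injected into mammary fat pads of BALB/c mice. Dosing iv once per week for 4 weeks, saline vehicle; single-agent arms were given alone or with the peptide component (5b or 6). Endpoints were body weight, tumour volume, tumour weight, lung metastatic nodule count and lung metastasis score. Mean ± SEM, n = 10; ANOVA and Student's t test.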

Compound: CC(=O)O[C@@]12CO[C@@H]1C[C@H](O)[C@@]1(C)C(=O)[C@H](O)C3=C(C)[C@@H](OC(=O)[C@H](OC(=O)CCC(=O)NCCCC[C@H](NC(=O)CC[C@@H](NC(=O)[C@H](C)NC(=O)/C=C/c4ccc(F)cc4Cl)C(N)=O)C(=O)O)[C@@H](NC(=O)OC(C)(C)C)c4ccccc4)C[C@@](O)([C@@H](OC(=O)c4ccccc4)[C@H]21)C3(C)C
- AUC(0-t) at 24 h [1]: 6090 ng·h/mL
- half-life [2]: 9 min
- Activity (4T1 [3]): Active
- LD50 [4]: 13.2 mg/kg
- AUC(0-t) at 24 h [5]: 5900 ng·h/mL
- Tmax [6]: 4.98 min
- AUC(0-inf) [7]: 15300 ng·h/mL
- t1/2 [8]: 178 min
- inhibition (INH) (Cytochrome P450 2B6): Not Active
- Tmax [9]: 1.8 min
- half-life [10]: 21.4 min
- clearance [11]: 2.97 mL/min/kg
- Drug metabolism [12]: Metabolite_Detected
- NOAEL [13]: 6 mg/kg
- Activity [14]: Non-Toxic

Compound: CC(=O)O[C@@]12CO[C@@H]1C[C@H](O)[C@@]1(C)C(=O)[C@H](O)C3=C(C)[C@@H](OC(=O)[C@H](O)[C@@H](NC(=O)OC(C)(C)C)c4ccccc4)C[C@@](O)([C@@H](OC(=O)c4ccccc4)[C@H]21)C3(C)C [DOCETAXEL ANHYDROUS]
- Drug uptake [15]: 45%
- Activity (4T1 [16]): inactive
- Cmax [17]: 950 nM
- Activity (4T1 [18]): 36.4%
- Activity (4T1 [19]): Active
- inhibition in vivo at 5.7 mg/kg (4T1 [20]): 15.4%
